Bioassay records deposited in PubChem by The Scripps Research Institute Molecular Screening Center.
In the library only some 1.8% were active in any assay of this set; here they are far more common.
M4 PAM: potentiates acetylcholine response at human M4 receptor; 360,000 tested, 0.4% active; P08173; activation, % at 3 µM; CHO-K1 hM4/Gqi5, Fluo-8 calcium fluorescence, ACh EC20; 0% = ACh EC20, 100% = maximal ACh;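 active means activation above its plate's cutoff, the mean activation of sample wells plus 3 SD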
Target sequence (P08173 whole entry, looked up): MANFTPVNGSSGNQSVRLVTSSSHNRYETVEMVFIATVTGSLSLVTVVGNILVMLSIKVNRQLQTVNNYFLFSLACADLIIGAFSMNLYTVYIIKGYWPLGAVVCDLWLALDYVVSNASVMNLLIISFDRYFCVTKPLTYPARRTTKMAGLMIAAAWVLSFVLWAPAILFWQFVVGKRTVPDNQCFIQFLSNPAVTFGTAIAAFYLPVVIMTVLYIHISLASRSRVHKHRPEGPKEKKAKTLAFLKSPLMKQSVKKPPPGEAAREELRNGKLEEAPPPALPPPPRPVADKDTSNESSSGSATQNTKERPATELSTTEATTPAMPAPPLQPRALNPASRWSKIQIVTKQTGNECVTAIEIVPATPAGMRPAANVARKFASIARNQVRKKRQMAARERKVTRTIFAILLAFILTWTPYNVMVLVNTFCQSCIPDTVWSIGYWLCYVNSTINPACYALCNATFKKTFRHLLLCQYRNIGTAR
CHRM4 agonist: agonists of human muscarinic M4 receptor (CHRM4). activation, % at 3 µM. CHO-K1 hM4/Gqi5, Fluo-8 calcium fluorescence; vehicle 0%, full acetylcholine response 100%. 360,000 tested, 0.14% active. P08173;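 active means activation above the run mean over all test wells plus 3 SD, cut at about 32% in these data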;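 further: peak over basal fluorescence ratio per well then scaled between controls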
CHRM4 antagonist: antagonists of human muscarinic M4 receptor (CHRM4). P08173. CHO-hM4 cells, ACh EC80, Fluo-8 calcium fluorescence. inhibition, % at 3 µM. 360,000 tested, 0.73% active;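 active means inhibition above its plate's cutoff, the mean inhibition of sample wells plus 3 SD, cut at about 27% in these data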
M5 PAM: potentiates acetylcholine response at human M5 receptor; P08912; CHO-K1 hM5, Fluo-8 calcium, ACh EC20 PAM; 0% = ACh EC20, 100% = ACh EC100; activation, % at 3 µM; 360,000 tested, 0.3% active; AID 624038;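 active means activation above the run cutoff, the mean activation of all test compounds plus 3 SD, cut at about 18% in these data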
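System: CHO-K1 cell line with stable human muscarinic M5 receptor expression | Also added: EC20 acetylcholine as agonist stimulus | Compound: One concentration, 3 µM final (nominal) | Timing: Fluo-8 loading 80 min at 37 °C plus 30 min room temperature | Measured by: Fluo-8 calcium dye fluorescence, kinetic read | Read-out basis: % activation, ACh-normalized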
M5 antag: antagonists of human muscarinic M5 receptor (CHRM5); CHO-hM5 cells, Fluo-8 calcium fluorescence, ACh EC80; 360,000 tested, 0.59% active; inhibition, % at 3 µM;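 active means inhibition above a per-plate cutoff, the mean of that plate's test compounds plus 3 SD, cut at about 27% in these data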
CHRM5 agonist: CHRM5 agonism in calcium assay. P08912. CHO-K1 hM5 cells, Fluo-8 calcium fluorescence; 0% DMSO wells, 100% maximal acetylcholine response. activation, % at 3 µM. 360,000 tested, 0.19% active;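 active means activation above the run's mean over test compounds plus 3 SD, cut at about 23% in these data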;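 further: signal is peak over basal fluorescence ratio across the kinetic read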
Each line names hits and unclear results; the compound was inactive in the other large screens.

CC(=O)c1ccc(NC(=O)CN2CCN(CC(=O)Nc3ccc(C(C)=O)cc3)CC2)cc1	M5 PAM 27
C=C1CCN([C@H](C(=O)NCc2ccc(OC)cc2)C(C)C)S(=O)(=O)c2ccccc21	none
COc1ccccc1-c1noc(CCC(=O)Nc2cc(C(F)(F)F)ccc2Cl)n1	CHRM4 antagonist 31, M5 PAM 19
O=C(CCNS(=O)(=O)/C=C/c1ccccc1)NCCc1c[nH]c2ccccc12	none
COc1ccc(C2=CC(=O)CC(c3ccc(OC)cc3)C2)cc1 (centres undefined)	M5 antag 29
N=C1/C(=C\c2coc3ccc(O)cc3c2=O)C(=O)N=C2SC=CN12	CHRM4 agonist 50, CHRM5 agonist 65
Cn1c(=O)c([N+](=O)[O-])c(Cl)c2ccccc21	CHRM4 antagonist 41
CN1CCN(C2Cc3cc(Cl)ccc3Sc3cc(F)ccc32)CC1 (centres undefined)	CHRM4 antagonist 94, M5 antag 59
Cc1ccc(NS(=O)(=O)c2ccc(C(=O)NNC(=O)c3ccccc3O)cc2)cc1	none
CN(C)CC/C=C1/c2ccc(F)cc2Sc2ccc(Cl)cc21	CHRM4 antagonist 100, M5 antag 99
CC(C)NC(=O)CCCc1ccccc1	M4 PAM 29
COc1ccc(NS(=O)(=O)c2cccc(C(=O)OCC(=O)NC3CC3)c2)cc1	none
CNC(=O)c1ccc(NC(=O)C2CCN(c3ncnc4sc(C)c(C)c34)CC2)cc1	CHRM4 agonist 72, CHRM4 antagonist 70
COc1ccc(CC(=O)Nc2ccc(/C(C)=N\NC(=O)c3ccc(Br)o3)cc2)cc1	none
CC[C@@H]1C=C(C(=O)O)[C@H](c2ccc(OC)c(OC)c2)N1S(=O)(=O)c1ccc(C)cc1	none
COc1ccc(C2=NOC(C(=O)N3CCOCC3)C2)cc1OC (centres undefined)	none
O=C(CN1CCc2ccccc2C1)Nc1ccc(OC(F)(F)F)cc1	CHRM4 antagonist 82.0
O=C(c1ccccc1)N1CCCc2ccccc21	none
CCN1C(=O)[C@H]2[C@@H](c3ccc(C)cc3)N3C(=O)N(c4ccc(OC)cc4)C(=O)[C@@]3(Cc3ccc(Cl)cc3)[C@H]2C1=O	M4 PAM 31
CCN1/C(=C/c2ccc3cccc(C)c3[n+]2CC)Sc2ccccc21	CHRM4 antagonist 31, M5 antag 27
CCN(CC)CCCn1c(C)cc2c(c1=O)C(c1cc(OC)c(OC)cc1OC)C(C#N)=C(N)O2 (centres undefined)	CHRM4 antagonist 30
CC(C)C[C@H](NC(=O)OC(C)(C)C)c1nnc(SCc2ccccc2)o1	none
CCCCCCn1c(=O)n2n(c1=O)[C@@H]1CN(S(=O)(=O)c3ccc(C)cc3)C[C@]1(O)[C@@H](OC(=O)NCc1ccccc1)C2	none
COC(=O)c1[nH]c2ccc(F)cc2c1NS(=O)(=O)c1ccc(F)c(C)c1	CHRM4 antagonist 40
CSc1cccc(NC(N)=O)c1	none
CCSc1ncc(Cl)c(C(=O)Nc2ccc(S(=O)(=O)Nc3onc(C)c3C)cc2)n1	M5 antag 48
OC[C@@H]1CN(Cc2ccccc2)C[C@H](n2cnc3c(NCc4ccco4)ncnc32)O1	none
O=C(C(=O)N1CCC(c2ccccc2)CC1)c1ccc(F)c(F)c1	none
Cc1cc(NC(=O)c2ccc(F)c(S(=O)(=O)N3CCCCC3)c2)no1	CHRM4 antagonist 51.0
CCOc1ccc(N(CC(=O)Nc2c(C)cc(C)cc2C)C2=NC3CS(=O)(=O)CC3S2)cc1 (centres undefined)	none
Cc1ccc(-n2nnnc2SCC(=O)NC2CC2)cc1C	none
CS(=O)(=O)c1ccc(Cl)c(NC(=O)COC(=O)c2ccc(F)cc2Cl)c1	M5 PAM 18
CCc1ccc(N2CC(C(=O)N3CCN(c4ccccn4)CC3)CC2=O)cc1 (centres undefined)	M4 PAM 26
O=c1oc(=S)oc2c1[C@H](c1ccc(Cl)cc1)O[C@H](C1CC1)C2	none
CN(CC(=O)Nc1cccc(F)c1)C(=O)CCC1CCCCC1	M4 PAM 18
